Assay results pooled from the literature.
Lines come from different studies, so protocols differ.
Target: Mitogen-activated protein kinase 12 (MAPK12, Homo sapiens, UniProt P53778)
One construct used (P53778 1-367): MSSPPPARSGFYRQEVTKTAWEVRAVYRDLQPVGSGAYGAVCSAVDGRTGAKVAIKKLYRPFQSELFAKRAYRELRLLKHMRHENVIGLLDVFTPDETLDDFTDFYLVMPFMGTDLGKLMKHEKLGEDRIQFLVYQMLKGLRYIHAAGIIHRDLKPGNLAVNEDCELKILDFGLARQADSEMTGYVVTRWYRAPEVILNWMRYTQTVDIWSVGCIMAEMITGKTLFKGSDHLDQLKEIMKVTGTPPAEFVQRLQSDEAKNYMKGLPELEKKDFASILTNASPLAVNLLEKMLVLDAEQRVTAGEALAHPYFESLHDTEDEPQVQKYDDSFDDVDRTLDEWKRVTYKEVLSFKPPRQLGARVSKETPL

Compound | test | conditions | quantity | value
Cc1nn(C)cc1-c1nc2c(N3CCN(Cc4ccc(Cl)cc4)CC3)c(Cl)cnc2[nH]1 | binding, competition with immobilised ligand | 1 µM | remaining binding | 100%
Nc1ncc(-c2nc(N3CCOCC3)nc(N3CCOCC3)n2)c(C(F)F)n1 | binding, competition with immobilised ligand | 10 µM | remaining binding | 100%
Cn1cncc1[C@](O)(COc1ccc(C#N)cc1-c1ccc(OC(F)(F)F)cc1)c1ccc(C#N)cc1 | cell-free assay, competition with immobilised ligand | 1 µM | remaining binding | 100%
CC(C)(C)c1cc(C=C(C#N)C#N)cc(Br)c1O | enzyme activity, inhibitor | 0.5 µM | remaining activity | 102%
Cn1cc(-c2cc(F)cc(N3CCn4c(cc5c4CCCC5)C3=O)c2CO)cc(Nc2ccc(N3CCN(C4COC4)CC3)cn2)c1=O | enzyme activity, inhibitor | 0.1 µM | inhibition | 16%
O=c1[nH]c2ccccc2n1C1CCN(Cc2ccc(-c3[nH]c4cc5ncnc5cc4nc3-c3ccccc3)cc2)CC1 | cell-free assay | 0.5 µM | remaining signal | 93.1%
COc1ncccc1-c1cnn2ccc(N3CCN(C(=O)OC(C)C)CC3)nc12 | binding, competition with immobilised ligand | 1 µM | remaining binding | 100%
Cn1cc(-c2cccc(N3CCc4c(sc5c4CC(C)(C)C5)C3=O)c2CO)cc(Nc2ccncn2)c1=O | enzyme activity, inhibitor | 1 µM | inhibition | 11%
